This passage reports Ki results from ChEMBL document CHEMBL1122238, “Synthesis of analogues of pepstatin. Effect of structure in subsites P1', P2', and P2 on inhibition of porcine pepsin” (J Med Chem, 1983).

Non-standard residues stand in square brackets, D forms with d. Residues, ends and D or L forms follow the SMILES beside them. *: point of attachment. Sta = CC(C)C[C@H](N)[C@@H](O)CC(=O)O; Isovaleryl = CC(C)CC(=O)*

For one assay, the target named is T1, Pepsin A (Sus scrofa, UniProt P00791). The assay can be described thus: Tested for time dependent inhibition constant against porcine pepsin. In a few lines: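 Porcine pepsin with synthetic heptapeptide substrate Phe-Gly-His-Phe(NO2)-Phe-Ala-Phe-OMe (Km 4.0 × 10^-5 M), followed spectrophotometrically. Enzyme preincubated with inhibitor for 10 min, and the reaction started by adding substrate. Velocities taken at apparent steady state. Inhibitor solutions generally contained 1% methanol v/v, and 10% for poorly soluble ones. IC50 converted to Ki by the Cha equation, correcting for total enzyme and S/Km.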
T1 sequence (P00791 whole entry): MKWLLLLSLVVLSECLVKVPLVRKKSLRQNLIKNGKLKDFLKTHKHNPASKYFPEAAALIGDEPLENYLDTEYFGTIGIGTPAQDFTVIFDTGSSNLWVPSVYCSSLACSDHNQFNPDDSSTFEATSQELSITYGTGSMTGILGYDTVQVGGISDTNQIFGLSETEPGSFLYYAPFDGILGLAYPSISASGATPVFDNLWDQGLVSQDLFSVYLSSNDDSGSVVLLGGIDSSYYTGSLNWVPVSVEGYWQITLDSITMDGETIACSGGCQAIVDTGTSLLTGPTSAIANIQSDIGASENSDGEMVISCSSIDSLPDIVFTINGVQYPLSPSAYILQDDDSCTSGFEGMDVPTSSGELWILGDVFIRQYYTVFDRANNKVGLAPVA
For `COC(=O)C(Cc1ccccc1)NC(=O)C(C)NC(=O)CC(O)C(CC(C)C)NC(=O)C(NC(=O)CC(C)C)C(C)C` (stereo unspecified), the Ki turned out to be 1.5 nM.
`CC(C)CCNC(=O)C(CC(C)C)NC(=O)CC(O)C(CC(C)C)NC(=O)C(NC(=O)CC(C)C)C(C)C` (stereo unspecified) displayed a Ki of 4.6 nM.
In turn, `COC(=O)C(CC(C)C)NC(=O)C(C)NC(=O)CC(O)C(CC(C)C)NC(=O)C(NC(=O)CC(C)C)C(C)C` (stereo unspecified) came in with a Ki of 1.1 nM.
On to `CC(C)CCNC(=O)C(C)NC(=O)CC(O)C(CC(C)C)NC(=O)C(C)NC(=O)CC(C)C` (stereo unspecified), for which the Ki turned out to be 30 nM.
For the compound `COC(=O)[C@H](C)NC(=O)C[C@H](O)[C@H](CC(C)C)NC(=O)[C@@H](NC(=O)[C@@H](NC(=O)CC(C)C)C(C)C)C(C)C` (Isovaleryl-VV[Sta]A-OMe), the Ki was 3.5 nM.
Regarding `CC(C)CCNC(=O)C(C)NC(=O)CC(O)C(CC(C)C)NC(=O)C(NC(=O)CC(C)C)C(C)C` (stereo unspecified), the Ki came to 3 nM.
`CC(C)CC(=O)NC(C(=O)NC(CC(C)C)C(O)CC(=O)NC(C)C(=O)NC(C)C)C(C)C` (stereo unspecified) registered a Ki of 20 nM.

The target of another assay is T1, Pepsin A. Put plainly: Tested for time independent inhibition constant against porcine pepsin. In outline: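 Pepsin (porcine) cleavage of Phe-Gly-His-Phe(NO2)-Phe-Ala-Phe-OMe (Km 4.0 × 10^-5 M), monitored by spectrophotometer. Reactions started with enzyme, giving linear steady-state initial velocities. Inhibitors were usually in 1% methanol v/v, or 10% if poorly soluble. IC50 came from inhibited versus uninhibited velocity and was converted to Ki by the Cha equation, Ki = (IC50 − Et/2)(1 + S/Km)^-1.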
With `COC(=O)C(C)NC(=O)CC(O)C(CC(C)C)NC(=O)C(NC(=O)CC(C)C)C(C)C` (stereo unspecified), the Ki was 600 nM.
In turn, `CC(C)CCNC(=O)C(C)NC(=O)CC(O)C(CC(C)C)NC(=O)CNC(=O)CC(C)C` (stereo unspecified) returned a Ki of 100 nM.
On to `CC(C)CCNC(=O)CNC(=O)CC(O)C(CC(C)C)NC(=O)C(NC(=O)CC(C)C)C(C)C` (stereo unspecified), for which the Ki came to 56 nM.
Consider `CCOC(=O)CC(O)C(CC(C)C)NC(=O)C(NC(=O)CC(C)C)C(C)C` (stereo unspecified), for which the Ki came out at 800 nM.
Turning to `CCOC(=O)C[C@H](O)[C@H](CC(C)C)NC(=O)[C@@H](NC(=O)[C@@H](NC(=O)CC(C)C)C(C)C)C(C)C` (Isovaleryl-Val-Val-[Sta]-OEt), the Ki stood at 10 nM.
`COC(=O)CNC(=O)C(C)NC(=O)CC(O)C(CC(C)C)NC(=O)C(NC(=O)CC(C)C)C(C)C` (stereo unspecified) registered a Ki of 68 nM.
On to `CC(C)CCNC(=O)C(C)NC(=O)CC(O)C(CC(C)C)NC(=O)C(CC(C)C)NC(=O)CC(C)C` (stereo unspecified), for which the Ki came to 13 nM.
On the same count and under the same terms, the result for `CNC(=O)C(C)NC(=O)CC(O)C(CC(C)C)NC(=O)C(NC(=O)CC(C)C)C(C)C` (stereo unspecified) reads 140 nM; that for `CC(C)CC(=O)NC(C(=O)NC(CC(C)C)C(O)CC(=O)NC(C)C)C(C)C` (stereo unspecified), 300 nM.
